Legend:
Calf thymus DNA = experiment: Binding affinity for DNA by ethidium bromide displacement assay; format: nucleic-acid assay; details: Bos taurus
Procedure, shortened: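 Competitive ethidium bromide displacement with calf thymus DNA at 10 µg/mL in 20 mM Na phosphate buffer, 0.1 M NaCl, 1 mM EDTA, pH 7.4. The apparent DNA affinity constant is given in 10^6 M^-1 ± standard deviation, from 6 values across two independent experiments.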

Mus musculus [1] = experiment: In vivo antitumor activity was evaluated on L1210 leukemia model and percent of treated/control of tumor cells was determined at 80 mg/kg dosage concentration.; format: functional
Procedure, shortened: (§1)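 Following NCI protocols, 10^5 viable L1210 leukemia cells were inoculated ip on day 0 into male or female CDF1 hybrid mice, 10 per test group. Compounds in distilled water were dosed ip (0.1 mL/10 g body weight) daily on days 1–5. T/C = median survival day of treated mice / median survival day of negative controls × 100.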

Mus musculus [2] = experiment: In vivo antitumor activity was evaluated on L1210 leukemia model and percent of treated/control of tumor cells was determined at 15 mg/kg dosage concentration.; format: functional; procedure, shortened: as §1
Mus musculus [3] = experiment: In vivo antitumor activity was evaluated on L1210 leukemia model and percent of treated/control of tumor cells was determined at 2.5 mg/kg dosage concentration; format: functional; procedure, shortened: as §1
Mus musculus [4] = experiment: In vivo antitumor activity was evaluated on L1210 leukemia model and percent of treated/control of tumor cells was determined at 30 mg/kg dosage concentration; format: functional; procedure, shortened: as §1
Mus musculus [5] = experiment: In vivo antitumor activity was evaluated on L1210 leukemia model and percent of treated/control of tumor cells was determined at 5 mg/kg dosage concentration; format: functional; procedure, shortened: as §1
Mus musculus [6] = experiment: In vivo antitumor activity was evaluated on L1210 leukemia model and percent of treated/control of tumor cells was determined at 60 mg/kg dosage concentration.; format: functional; procedure, shortened: as §1
Mus musculus [7] = experiment: In vivo antitumor activity was determined against P388 leukemia cells expressed as number of; format: functional
Procedure, shortened: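 P388 leukemia, 10^6 viable cells inoculated ip on day 0 into CDF1 hybrid male or female mice, 10 mice per group. Compounds were given ip in distilled water (0.1 mL/10 g body weight) at various doses on days 1-5. Vehicle controls were treated the same way. NCI protocols were followed.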

Mus musculus [8] = experiment: In vivo antitumor activity was evaluated on L1210 leukemia model and number of survivors (animals) was determined at 15 mg/kg dosage concentration; number of survivors given as 0/10; format: functional
Procedure, shortened: (§2)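 L1210 leukemia, 10^5 viable cells inoculated ip on day 0 into CDF1 hybrid male or female mice, 10 mice per group. Compounds were given ip in distilled water (0.1 mL/10 g body weight) on days 1-5. Vehicle controls were treated the same way. NCI protocols were followed. T/C = median survival day of treated mice / median survival day of vehicle controls × 100.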

Mus musculus [9] = experiment: In vivo antitumor activity was evaluated on L1210 leukemia model and number of survivors (animals) was determined at 2.5 mg/kg dosage concentration; number of survivors given as 0/10; format: functional; procedure, shortened: as §2
Mus musculus [10] = experiment: In vivo antitumor activity was evaluated on L1210 leukemia model and number of survivors (animals) was determined at 30 mg/kg dosage concentration; number of survivors given as 0/10; format: functional; procedure, shortened: as §2
Mus musculus [11] = experiment: In vivo antitumor activity was evaluated on L1210 leukemia model and number of survivors (animals) was determined at 5 mg/kg dosage concentration; number of survivors given as 0/10; format: functional; procedure, shortened: as §2
Mus musculus [12] = experiment: In vivo antitumor activity was evaluated on L1210 leukemia model and number of survivors (animals) was determined at 60 mg/kg dosage concentration; number of survivors given as 1/10; format: functional; procedure, shortened: as §2
Mus musculus [13] = experiment: In vivo antitumor activity was evaluated on L1210 leukemia model and number of survivors (animals) was determined at 80 mg/kg dosage concentration; number of survivors given as 0/10; format: functional; procedure, shortened: as §2
Mus musculus [14] = experiment: In vivo antitumor activity was evaluated on L1210 leukemia model and weight change in tumors was determined at 5 mg/kg dosage concentration; format: functional
Mus musculus [15] = experiment: In vivo antitumor activity was evaluated on L1210 leukemia model and weight change in tumors was determined at 60 mg/kg dosage concentration.; format: functional
Mus musculus [16] = experiment: In vivo antitumor activity was evaluated on L1210 leukemia model and weight change in tumors was determined at 80 mg/kg dosage concentration.; format: functional
Mus musculus [17] = experiment: In vivo antitumor activity was evaluated on L1210 leukemia model and weight change in tumors was determined at 30 mg/kg dosage concentration; format: functional
Mus musculus [18] = experiment: In vivo antitumor activity was evaluated on L1210 leukemia model and median survival day was determined at 15 mg/kg dosage concentration.; format: functional; procedure, shortened: as §2
Mus musculus [19] = experiment: In vivo antitumor activity was evaluated on L1210 leukemia model and median survival day was determined at 2.5 mg/kg dosage concentration; format: functional; procedure, shortened: as §2
Mus musculus [20] = experiment: In vivo antitumor activity was evaluated on L1210 leukemia model and median survival day was determined at 30 mg/kg dosage concentration; format: functional; procedure, shortened: as §2
Mus musculus [21] = experiment: In vivo antitumor activity was evaluated on L1210 leukemia model and median survival day was determined at 60 mg/kg dosage concentration.; format: functional; procedure, shortened: as §2
Mus musculus [22] = experiment: In vivo antitumor activity was evaluated on L1210 leukemia model and median survival day was determined at 80 mg/kg dosage concentration.; format: functional; procedure, shortened: as §2
Mus musculus [23] = experiment: In vivo antitumor activity was evaluated on L1210 leukemia model and weight change in tumors was determined at 15 mg/kg dosage concentration.; format: functional
Mus musculus [24] = experiment: In vivo antitumor activity was evaluated on L1210 leukemia model and weight change in tumors was determined at 2.5 mg/kg dosage concentration; format: functional
Mus musculus [25] = experiment: In vivo antitumor activity was determined against P388 leukemia cells expressed as treated/control at the dosage of 10 mg/kg; format: functional
Procedure, shortened: (§3)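 Following NCI protocols, 10^6 viable P388 leukemia cells were inoculated ip on day 0 into male or female CDF1 hybrid mice, 10 per test group. Compounds in distilled water were given ip (0.1 mL/10 g body weight) at various doses on days 1–5. T/C = median survival day of treated / median survival day of negative controls × 100.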

Mus musculus [26] = experiment: In vivo antitumor activity was determined against P388 leukemia cells expressed as treated/control at the dosage of 20 mg/kg; format: functional; procedure, shortened: as §3
Mus musculus [27] = experiment: In vivo antitumor activity was determined against P388 leukemia cells expressed as treated/control at the dosage of 40 mg/kg; format: functional; procedure, shortened: as §3
Mus musculus [28] = experiment: In vivo antitumor activity was determined against P388 leukemia cells expressed as treated/control at the dosage of 50 mg/kg; format: functional; procedure, shortened: as §3
Mus musculus [29] = experiment: In vivo antitumor activity was evaluated on L1210 leukemia model and median survival day was determined at 5 mg/kg dosage concentration; format: functional; procedure, shortened: as §2

Work on `CCN(CC)CCCNc1ncc(C)c2c1c1cnccc1n2C` yielded a K aff (Calf thymus DNA) of 40000 M⁻¹, a T/C (Mus musculus [1]) of 99% and a T/C (Mus musculus [2]) of 149%. For the same molecule, the T/C (Mus musculus [3]) was 118%, the T/C (Mus musculus [4]) was 187.5% and the T/C (Mus musculus [5]) was 138%. For the same molecule, the T/C (Mus musculus [6]) was 196%, the Survivors (Mus musculus [7]) was 3 and the Survivors (Mus musculus [8]) was 0. For the same molecule, the Survivors (Mus musculus [9]) was 0, the Survivors (Mus musculus [10]) was 0 and the Survivors (Mus musculus [11]) was 0. The Survivors (Mus musculus [12]) was 1, the Survivors (Mus musculus [13]) was 0 and the Weight changes (Mus musculus [14]) was -0.3 g. For the same molecule, the Weight changes (Mus musculus [15]) was -2.3 g, the Weight changes (Mus musculus [16]) was -2.3 g and the Weight changes (Mus musculus [17]) was 0.2 g. It also gave a Median survival day (Mus musculus [18]) of 13.75, a Median survival day (Mus musculus [19]) of 10.9 and a Median survival day (Mus musculus [20]) of 17.25. For the same molecule, the Median survival day (Mus musculus [21]) was 18, the Median survival day (Mus musculus [22]) was 9.1 and the Weight changes (Mus musculus [23]) was 0.8 g. It also gave a Weight changes (Mus musculus [24]) of 0.7 g, a T/C (Mus musculus [25]) of 147 and a T/C (Mus musculus [26]) of 164. For the same molecule, the T/C (Mus musculus [27]) was 172, the T/C (Mus musculus [28]) was 207 and the Median survival day (Mus musculus [29]) was 12.75.
